The values below come from PubChem BioAssay AID651922 (Vanderbilt Specialized Chemistry Center, 2012).

In the assay the target is Muscarinic acetylcholine receptor M3 (Homo sapiens) (UniProt P20309). Description: ACh response enhancement at M3 – CHO cells, human M3, selectivity assay for M5 PAM project (AID 651922). A digest of the protocol: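 Assay system: CHO-K1 cells stably expressing human M3 muscarinic receptor, Fluo-4 loaded | Probe or stimulus: Acetylcholine at submaximal EC20 concentration | Read-out: % of maximal acetylcholine response | Times: Compound pre-incubation 1.5 min, acetylcholine stimulation 50 s, read at 25 °C | Compound dosing: 0.3% DMSO final | Technique: Fluo-4 fluorescence calcium mobilization measurement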
Sequence of Muscarinic acetylcholine receptor M3 (Homo sapiens) (P20309 whole entry, looked up): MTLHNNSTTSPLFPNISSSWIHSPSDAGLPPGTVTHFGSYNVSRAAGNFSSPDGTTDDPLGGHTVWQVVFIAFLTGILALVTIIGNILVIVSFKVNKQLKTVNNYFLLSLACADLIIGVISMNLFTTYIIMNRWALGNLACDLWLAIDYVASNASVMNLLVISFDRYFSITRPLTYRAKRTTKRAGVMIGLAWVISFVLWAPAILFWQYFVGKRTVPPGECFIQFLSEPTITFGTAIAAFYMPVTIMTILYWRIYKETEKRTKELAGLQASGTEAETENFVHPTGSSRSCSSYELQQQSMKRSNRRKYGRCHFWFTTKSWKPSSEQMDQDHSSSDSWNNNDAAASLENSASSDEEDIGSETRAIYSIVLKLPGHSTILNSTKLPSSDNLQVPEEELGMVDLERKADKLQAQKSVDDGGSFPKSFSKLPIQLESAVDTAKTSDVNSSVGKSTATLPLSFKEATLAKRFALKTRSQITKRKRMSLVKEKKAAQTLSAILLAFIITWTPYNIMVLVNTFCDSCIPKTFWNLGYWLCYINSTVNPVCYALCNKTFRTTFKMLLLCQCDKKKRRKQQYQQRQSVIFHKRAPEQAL

Activity calls are given as the source filed them. The rule behind the calls is not given here.

In the case of `O=C1C(=O)N(CCOc2ccccc2)c2ccc(OC(F)(F)F)cc21`, the outcome was inactive.
